Screens (PubChem BioAssay)
In the library only some 1.6% were active in any assay of this set; here they are far more common.
Vif inh = HIV Vif inhibition | 340,000 compounds, 0.35% hits | AID 602346 | inhibition, % at 7.49 µM | HEK293T cells, Vif self-association by quenched fluorescence, imaging, 24 h; in the data active = inhibition above about 50%, passing the limit was not always enough; inconclusive = no clear call, values can overlap the other calls; inactive = below about 31%
H9c2 TAG inh = reduces triacylglycerol accumulation in H9c2 cells | Nile Red lipid (TAG) fluorescence; cells loaded with 200 µM oleic acid | inhibition, % at 12.5 µM | 230,000 compounds, 0.66% hits;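 active = pattern-corrected inhibition of lipid staining of at least 50% with the nuclear-stain viability signal not falling by more than 50%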
Bfl-1 A1 inh = inhibitors of the anti-apoptotic protein A1, read as caspase activation. 330,000 compounds, 0.066% hits. MEF A1-2A-BIM cells, Caspase-Glo 3/7 luminescence, 3 h; percent of clofoctol response, vehicle zero. AID 2462. caspase activation, % (test concentration not listed);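 active = over half of replicate activation scores above 10%, or exactly half above 10 with the replicate mean above 10; inconclusive = replicate mean below 10 yet half the replicates above 10; inactive = over half of replicates below 10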
SR-BI DiI inh = inhibitors of mouse SR-BI mediated HDL lipid uptake; ldlA[mSR-BI] CHO cells, DiI-HDL uptake fluorescence, 3 h; inhibition, % at 12.5 µM; 320,000 compounds, 0.96% hits; Q61009;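 active = mean replicate inhibition of at least 70% and a set share of replicates each scoring 70 or more; inconclusive = meets just one of the two criteria; inactive = fails both criteria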
Target sequence (Q61009 whole entry, looked up): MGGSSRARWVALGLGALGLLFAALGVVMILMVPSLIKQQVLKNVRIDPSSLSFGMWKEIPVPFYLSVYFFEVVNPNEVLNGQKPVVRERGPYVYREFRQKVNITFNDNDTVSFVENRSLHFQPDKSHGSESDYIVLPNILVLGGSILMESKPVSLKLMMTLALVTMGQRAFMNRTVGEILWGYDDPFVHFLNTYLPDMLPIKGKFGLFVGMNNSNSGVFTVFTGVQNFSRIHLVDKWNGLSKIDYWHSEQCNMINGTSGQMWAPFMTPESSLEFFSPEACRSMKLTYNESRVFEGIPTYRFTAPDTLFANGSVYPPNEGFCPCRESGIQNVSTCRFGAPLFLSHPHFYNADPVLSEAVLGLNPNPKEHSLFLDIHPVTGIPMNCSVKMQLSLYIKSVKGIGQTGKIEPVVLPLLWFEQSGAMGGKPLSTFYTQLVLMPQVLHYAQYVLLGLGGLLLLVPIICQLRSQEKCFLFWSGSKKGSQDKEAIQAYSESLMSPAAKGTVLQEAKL
SR-BI uptake up = enhances SR-BI lipid uptake from DiI-HDL. CHO ldlA[mSR-BI] cells, DiI-HDL uptake fluorescence, 3 h; 100 = double the neutral-control signal. 320,000 compounds, 0.096% hits. activation, % at 12.5 µM;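 active = mean replicate activation of at least 60% and every replicate at or above 60%; inconclusive = mean or all-replicate condition met, but not both; inactive = mean below 60% and not all replicates reaching 60%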
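Test system: SR-BI-overexpressing, LDLR-lacking CHO cells; Also added: labelled HDL, 10 µg/mL; Measured by: bottom-read cell fluorescence after medium removal, ex 550/em 595 nm; Timing: 3 h uptake period with compound, 37 °C; Buffer or medium: F12, 0.5% BSA, 25 mM HEPES; Doses: single compound concentration, delivered by pin transfer.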
Each line names hits and unclear results; the compound was inactive in the other large screens; ! = not active in a repeat.

COc1ccc(-c2cc(C(F)(F)F)n3nc(C(=O)NCc4ccco4)c(Cl)c3n2)cc1	Vif inh 157
Cc1ccc(NC(=O)c2cc(C(=O)c3cc(Cl)ccc3O)cn(-c3ccc(C)cc3)c2=O)cc1	SR-BI DiI inh 83 (no result: H9c2 TAG inh)
COc1ccc(NC(=O)Cn2c(=O)n(CCC(=O)NCC3CCCO3)c(=O)c3cc(OC)c(OC)cc32)cc1 (configuration not stated)	none (no result: H9c2 TAG inh)
COc1ccc(C(=O)NC(=S)NNC(=O)c2ccccc2O)cc1	SR-BI DiI inh 89 (no result: H9c2 TAG inh)
CC1=CC(=O)C(C(C)C)=C/C1=N/OS(=O)(=O)c1ccccc1	Bfl-1 A1 inh 26.8, SR-BI DiI inh 79.7
Cc1oc(-c2ccccc2F)nc1CS(=O)CC(=O)NC1CCCC1 (configuration not stated)	SR-BI DiI inh 85 (no result: H9c2 TAG inh)
COc1ccc(C2C(=O)c3ccccc3C2=Nc2ccc(Br)cc2)cc1 (configuration not stated)	SR-BI DiI inh 94
NC(=O)CSc1nc2ccc([N+](=O)[O-])cc2[nH]1	none
C[C@H](NC(=O)c1nc[nH]c1C(=O)N[C@@H](C)C(=O)OCc1ccccc1)C(=O)OCc1ccccc1	Vif inh 68
CCOc1ccccc1N1CCN(CC(=O)N(C)CC(=O)Nc2ccccc2CC)CC1	none (no result: Bfl-1 A1 inh, SR-BI DiI inh, SR-BI uptake up)
CC(OC(=O)Cc1c[nH]c2ccccc12)C(=O)Nc1ccc(S(N)(=O)=O)cc1 (configuration not stated)	none
CN(C)c1ccc(CC(=O)N2CCCCC2c2cc(C(=O)Nc3cccc(C#N)c3)no2)cc1 (configuration not stated)	none (no result: Bfl-1 A1 inh, SR-BI DiI inh, SR-BI uptake up)
CN(C)CC/C=C1\c2ccc(F)cc2Sc2cc(F)c(Cl)cc21	H9c2 TAG inh 61.4 (no result: Vif inh, SR-BI DiI inh, SR-BI uptake up)
O=C(COC(=O)COc1ccc(Cl)cc1Br)NC1CCCC1	none (no result: Vif inh, Bfl-1 A1 inh, SR-BI DiI inh, SR-BI uptake up)
COc1ccc(OC)c(NC(=O)c2cc(-c3cc(C)ccc3O)n[nH]2)c1	Bfl-1 A1 inh inconclusive, SR-BI DiI inh 76.1 (no result: H9c2 TAG inh)
O=[N+]([O-])c1ccc(N/N=C/c2sc(N3CCOCC3)nc2-c2ccccc2)c(S(=O)(=O)Nc2ccc(Cl)cc2)c1	SR-BI DiI inh 118 (no result: H9c2 TAG inh, Bfl-1 A1 inh)
COc1cc(-c2nc(-c3ccc(NC(=O)c4ccc5c(c4)OCO5)cc3)no2)cc(OC)c1OC	H9c2 TAG inh 93
O=C(N/N=C/c1ccc([N+](=O)[O-])o1)c1cn(-c2ccccc2)nc1-c1ccccc1	SR-BI DiI inh 84 (no result: H9c2 TAG inh)
O=P(O)(C(O)c1ccccc1)C(O)c1ccccc1 (configuration not stated)	none
CSc1nn2c(C(F)(F)F)cc(C(F)(F)F)nc2c1C(N)=O	none
CC(C)OC(=O)c1c(NC(=O)Cn2cnc([N+](=O)[O-])n2)sc2c1CCCC2	SR-BI DiI inh 74.9 (no result: SR-BI uptake up)
O=C(COC(=O)C1Cc2ccccc2CN1C(=O)c1ccccc1Cl)Nc1ccc(N2CCOCC2)cc1 (configuration not stated)	SR-BI DiI inh 76 (no result: H9c2 TAG inh)
Oc1ccc2ccccc2c1N=Nc1ccc(F)cc1	H9c2 TAG inh 57.8
CCn1c(Cn2nnc(-c3ccccc3)n2)nnc1SCC(=O)Nc1cccc(C(C)=O)c1	none (no result: H9c2 TAG inh)
Cc1ccc(CN(C)C(=O)CCc2nc3sc4c(c3c(=O)[nH]2)CCCC4)o1	none (no result: Vif inh)
Cc1cccc2sc(NNC(=O)c3cc(-c4cccs4)nc4ccccc34)nc12	SR-BI DiI inh 72
Nc1nc(=S)c2ncn(C3CCCC3)c2[nH]1	none (no result: H9c2 TAG inh)
CC(=O)c1cc(-c2ccc(F)cc2)n(CCC(=O)Nc2cccc(C)n2)c1C	none (no result: H9c2 TAG inh)
Cc1cccc(COc2ccc(/C=N/NC(=O)c3nnn(-c4nonc4N)c3COc3ccc(F)cc3)cc2)c1	none
O=C1c2ccccc2C(Nc2ccc(S(=O)(=O)N3CCOCC3)cc2)N1c1ccccn1 (configuration not stated)	Vif inh 52.1
CN(C)c1ccc(/C=C/C(=O)c2ccc(O)cc2)cc1	Vif inh 83 (no result: Bfl-1 A1 inh)
CCOc1cc(/C=C2/NC(=S)NC2=O)ccc1OCc1ccc([N+](=O)[O-])cc1	SR-BI DiI inh 73
COc1cc(/C=C(/C#N)C(=O)Nc2ccc(Cl)cc2)ccc1Oc1nc(Cl)ncc1F	none (no result: SR-BI DiI inh, SR-BI uptake up)
COc1ccc(NC(=O)c2cc3c(s2)CCC3)cc1S(=O)(=O)N1CCOCC1	SR-BI DiI inh 70
CN(/N=C/c1ccc(O)cc1O)c1nc(-c2ccccc2)cc(-c2ccccc2)n1	SR-BI DiI inh 90 (no result: H9c2 TAG inh)
O=C(Nc1ccc2c(c1)OCCO2)C(C1CC1)N1CCN(c2ccc(C(F)(F)F)cn2)CC1 (configuration not stated)	none (no result: H9c2 TAG inh, Bfl-1 A1 inh, SR-BI DiI inh, SR-BI uptake up)
COC(=O)c1c(NC(=O)C2CC2)sc(C(=O)Nc2ccccc2)c1C	none
O=C(NCc1cccnc1)NC1(C(F)(F)F)Oc2ccc(Cl)cc2O1 (configuration not stated)	Vif inh 137
Cc1ccc(-c2cc(-c3nnc(SCC(=O)NCC(C)C)n3N)c3ccccc3n2)cc1	none
CC(=O)c1sc(N/N=C/c2cccc(O)c2)nc1C	none (no result: Vif inh, SR-BI DiI inh, SR-BI uptake up)
O=C(Cc1cccc(NC(=O)C2CCCN(C(=O)C3CC3)C2)c1)Nc1ccc(C(=O)N2CCCCC2)cc1 (configuration not stated)	SR-BI DiI inh 75.3 (no result: Bfl-1 A1 inh)
COc1cc(C(=O)Nc2ccc(Cl)c([N+](=O)[O-])c2)cc(OC)c1OC	SR-BI DiI inh 80
CCN(CC)c1ccc(C=NNc2ccc([N+](=O)[O-])cn2)cc1	SR-BI DiI inh 84 (no result: Bfl-1 A1 inh)
COc1cc(Cl)c(NC2=CC(=O)C(=O)c3ccccc32)c(OC)c1	SR-BI DiI inh 90
COC(=O)N/N=C/c1cccs1	none
N#C/C(=C/c1ccc(N2CCOCC2)o1)c1ccc(Cl)cc1	SR-BI DiI inh 85.4 (no result: H9c2 TAG inh)
COc1cc(CNC(C)(C)CO)cc(Br)c1OCc1ccccc1	Vif inh 56
O=C(N/N=C/c1sc(N2CCOCC2)nc1-c1ccccc1)c1ccccc1Cl	SR-BI DiI inh 83
Cc1ccc(NC(=S)N2CCC(NC(=O)c3ccc(F)cc3)CC2)cc1	none (no result: H9c2 TAG inh)
COCCNC(=O)c1nn2c(C(F)(F)F)cc(-c3ccccc3)nc2c1Cl	Vif inh 106
Cc1ccc(NC(=O)CCc2c(C)nn(-c3ccc(N4CCCCC4)nn3)c2C)cc1F	none (no result: H9c2 TAG inh)
Cc1cccc(C)c1NC(=O)COC(=O)c1ccccc1Nc1ccccc1	SR-BI DiI inh 82.1 (no result: H9c2 TAG inh)
CCOc1ccc(NC(=O)CN(C)C(=O)c2c(C)nn(-c3ccc(F)cc3)c2Cl)cc1OCC	SR-BI DiI inh 83
COc1ccc(S(=O)(=O)N2CCOCC2)cc1N=Nc1sc(N)nc1-c1ccccc1	SR-BI DiI inh 81 (no result: H9c2 TAG inh)
COc1cc(C(=O)Nc2cccc(-n3cnnn3)c2)cc(OC)c1OC	SR-BI DiI inh 77 (no result: H9c2 TAG inh)
NC(=O)c1nsc(C(=O)N(Cc2cccnc2)C(C(=O)NCc2ccc(F)cc2)c2ccc(O)cc2)c1N (configuration not stated)	Vif inh 51 (no result: H9c2 TAG inh, SR-BI DiI inh, SR-BI uptake up)
CCC1(CC)NC(=O)N(CC(=O)Nc2cccc3ccccc23)C1=O	none
Cc1nn(-c2ccccc2)c(Cl)c1CN(C(=O)CCl)c1ccc(Cl)cc1	Bfl-1 A1 inh 6.2 (no result: H9c2 TAG inh)
COc1cc([C@H]2c3c(cc(OC)c(O)c3OC)C[C@@H](CO)[C@@H]2CO[C@@H]2O[C@H](CO)[C@@H](O)[C@H](O)[C@H]2O)cc(OC)c1O	none (no result: H9c2 TAG inh)
Cc1ccc(C(=O)COC(=O)c2cc(=O)[nH]c3ccccc23)cc1C	Vif inh 66
O=C(Nc1ccc(C(=O)N2CCOCC2)cc1)c1cc(-c2cccnc2)nc2ccc(Br)cc12	SR-BI DiI inh 81
COc1ccc(NC(=O)c2ccccc2OCc2ccc(F)cc2)c(OC)c1	SR-BI DiI inh 94 (no result: H9c2 TAG inh)
O=C(CNC(=O)c1ccc(Br)o1)NCc1ccccc1Cl	none (no result: H9c2 TAG inh)
Cc1cc(Br)ccc1NC(=O)CNC(=O)Cn1ncc(Cl)c(Cl)c1=O	H9c2 TAG inh 56
